The source of these data is ChEMBL document CHEMBL2429814 (J Med Chem, 2013).

A value given as a limit tells only on which side of the number the result lay.

The target of assay [1] is T1, Metabotropic glutamate receptor 5 (Rattus norvegicus, UniProt P31424). Description: Agonist activity at rat mGluR5 stably expressed in HEK293 cells assessed as increase in intracellular calcium level by Fluo-4AM dye-based fluorescence assay relative to glutamate. The settings on record: read-out: Efficacy. It is filed as cell-based. Summed up:
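HEK293 cells stably expressing rat mGlu5 (low receptor density), 15,000 cells/well, grown overnight, then loaded with Fluo-4AM for 50 min at 37°C in HBSS/20 mM HEPES/2.5 mM probenecid, pH 7.4. Triple-add protocol: compound, then glutamate EC20 140 s later, then EC80 60 s later. Fluorescence read over time. At least three independent runs in duplicate or triplicate; response given as % of glutamate maximum.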
(A change in cytosolic calcium serves as a functional read-out for many receptors and channels.)

Assay [2] concerns the target T1, Metabotropic glutamate receptor 5. The assay can be described thus: Agonist activity at rat mGluR5 stably expressed in HEK293 cells assessed as increase in intracellular calcium level by Fluo-4AM dye-based fluorescence assay. It is filed as cell-based. Summed up: (§1)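 HEK293 cells stably expressing rat mGlu5 (low receptor density line), 15,000 cells/well, grown overnight at 37°C/5% CO2. Loaded with Fluo-4AM for 50 min at 37°C in HBSS with 20 mM HEPES, 2.5 mM probenecid, pH 7.4. Triple add: compound, then EC20 glutamate 140 s later, then EC80 glutamate 60 s later. Calcium fluorescence read over time. Values are means of ≥3 independent experiments run in duplicate or triplicate.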

Assay [3] addresses Metabotropic glutamate receptor 5 (Rattus norvegicus) (UniProt P31424). Description: Positive allosteric modulation of rat mGluR5 stably expressed in HEK293 cells assessed as increase in intracellular calcium level by Fluo-4AM dye-based fluorescence assay relative to glutamate. Type of assay: functional, cell-based.
Assay [4] concerns the target T1, Metabotropic glutamate receptor 5. Description: Positive allosteric modulation of rat mGluR5 stably expressed in HEK293 cells assessed as increase in intracellular calcium level by Fluo-4AM dye-based fluorescence assay. It is filed as functional, cell-based. The following applies: read-out: EC50. Summed up: as §1
Assay [5] has as its target Metabotropic glutamate receptor 5 (Rattus norvegicus) (UniProt P31424). The assay can be described thus: Potentiation of rat mGluR5 receptor stably expressed in HEK293 cells assessed as fold shift in glutamate concentration response curve at 10 uM relative to control. Type of assay: cell-based. The gist of the method:
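HEK293 cells stably expressing rat mGlu5 were loaded with Fluo-4AM. Compound at 10 µM, or vehicle, was added, and a glutamate concentration-response curve followed 140 s later. The fold leftward shift of the glutamate curve was read from calcium fluorescence. Values are means of three independent experiments in triplicate.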

T1 sequence (P31424 whole entry): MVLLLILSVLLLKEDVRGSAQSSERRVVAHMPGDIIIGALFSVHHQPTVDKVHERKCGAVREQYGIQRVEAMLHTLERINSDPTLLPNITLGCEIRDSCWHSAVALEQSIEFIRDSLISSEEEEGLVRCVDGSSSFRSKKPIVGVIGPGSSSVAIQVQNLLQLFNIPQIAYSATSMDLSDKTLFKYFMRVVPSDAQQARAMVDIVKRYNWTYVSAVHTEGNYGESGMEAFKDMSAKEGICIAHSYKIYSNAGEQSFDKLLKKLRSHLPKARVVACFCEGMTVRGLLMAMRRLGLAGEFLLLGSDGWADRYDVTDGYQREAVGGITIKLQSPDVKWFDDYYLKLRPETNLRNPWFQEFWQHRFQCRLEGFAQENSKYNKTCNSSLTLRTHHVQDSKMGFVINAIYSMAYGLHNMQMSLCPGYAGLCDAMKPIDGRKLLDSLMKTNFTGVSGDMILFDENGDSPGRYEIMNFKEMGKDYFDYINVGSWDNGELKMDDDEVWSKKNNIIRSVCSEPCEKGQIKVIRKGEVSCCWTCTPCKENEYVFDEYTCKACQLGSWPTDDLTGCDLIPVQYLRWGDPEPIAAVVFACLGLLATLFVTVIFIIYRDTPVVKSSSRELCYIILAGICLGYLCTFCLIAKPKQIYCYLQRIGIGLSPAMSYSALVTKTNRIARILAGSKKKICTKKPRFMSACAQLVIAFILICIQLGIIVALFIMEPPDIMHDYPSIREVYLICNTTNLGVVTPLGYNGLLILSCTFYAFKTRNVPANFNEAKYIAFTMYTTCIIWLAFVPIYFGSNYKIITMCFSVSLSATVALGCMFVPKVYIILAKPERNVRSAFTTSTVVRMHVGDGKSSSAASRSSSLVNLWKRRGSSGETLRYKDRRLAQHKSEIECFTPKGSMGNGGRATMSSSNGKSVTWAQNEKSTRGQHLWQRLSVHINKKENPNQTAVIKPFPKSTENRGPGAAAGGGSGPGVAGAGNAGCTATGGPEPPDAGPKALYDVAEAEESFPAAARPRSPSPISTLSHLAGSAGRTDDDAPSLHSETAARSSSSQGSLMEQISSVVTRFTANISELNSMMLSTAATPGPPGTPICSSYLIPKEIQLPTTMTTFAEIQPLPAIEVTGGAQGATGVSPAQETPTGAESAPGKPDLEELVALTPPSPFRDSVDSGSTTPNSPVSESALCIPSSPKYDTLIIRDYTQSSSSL
Chain of Metabotropic glutamate receptor 5 (Rattus norvegicus) (P31424 21-1203 limits assumed): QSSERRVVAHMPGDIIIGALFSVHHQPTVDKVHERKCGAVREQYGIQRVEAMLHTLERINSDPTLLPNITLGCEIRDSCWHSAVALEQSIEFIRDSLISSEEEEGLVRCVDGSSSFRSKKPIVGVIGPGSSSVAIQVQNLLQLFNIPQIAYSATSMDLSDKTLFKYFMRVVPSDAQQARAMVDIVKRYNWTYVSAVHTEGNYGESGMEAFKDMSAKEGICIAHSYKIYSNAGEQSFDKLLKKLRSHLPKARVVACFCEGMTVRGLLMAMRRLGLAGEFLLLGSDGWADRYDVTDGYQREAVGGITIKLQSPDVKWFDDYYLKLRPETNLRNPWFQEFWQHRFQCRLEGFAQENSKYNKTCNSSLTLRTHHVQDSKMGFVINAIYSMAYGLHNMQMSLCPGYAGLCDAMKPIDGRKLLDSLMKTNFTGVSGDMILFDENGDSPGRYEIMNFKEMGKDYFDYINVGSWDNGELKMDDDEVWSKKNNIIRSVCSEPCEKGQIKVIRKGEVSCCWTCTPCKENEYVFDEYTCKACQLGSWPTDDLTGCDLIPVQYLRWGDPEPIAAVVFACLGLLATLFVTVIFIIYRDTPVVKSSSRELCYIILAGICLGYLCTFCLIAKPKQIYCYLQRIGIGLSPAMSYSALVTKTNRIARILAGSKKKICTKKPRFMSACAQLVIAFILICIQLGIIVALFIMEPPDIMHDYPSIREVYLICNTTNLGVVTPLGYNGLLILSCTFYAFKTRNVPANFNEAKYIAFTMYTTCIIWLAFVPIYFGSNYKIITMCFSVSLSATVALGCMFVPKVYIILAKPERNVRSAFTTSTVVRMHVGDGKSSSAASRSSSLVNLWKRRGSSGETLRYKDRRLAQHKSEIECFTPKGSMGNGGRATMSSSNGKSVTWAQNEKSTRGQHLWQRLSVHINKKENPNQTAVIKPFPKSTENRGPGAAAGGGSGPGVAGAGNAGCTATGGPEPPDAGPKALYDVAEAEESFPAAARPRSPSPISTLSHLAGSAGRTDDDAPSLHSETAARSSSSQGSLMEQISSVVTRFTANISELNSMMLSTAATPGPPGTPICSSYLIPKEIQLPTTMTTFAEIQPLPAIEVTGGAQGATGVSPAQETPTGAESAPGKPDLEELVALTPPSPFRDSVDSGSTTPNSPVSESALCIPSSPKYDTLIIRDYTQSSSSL

For the molecule `CC(C)(C)CNC(=O)c1ccc(C#Cc2cccc(F)c2)cn1`, in assay [1], the Emax was 9.5%. The EC50 came out at 2570 nM in assay [2] (read-out: EC50) and 16.6 nM in assay [4]. Also, the Efficacy in assay [3] is 63.9%.
Regarding `C[C@@H](NC(=O)c1ccc(C#Cc2ccccc2F)cn1)C(C)(C)O`, in assay [1], the Emax amounted to 29.6%. The EC50 in assay [2] (read-out: EC50) came out at 1160 nM; in assay [4], 8 nM. For the same molecule, the Efficacy in assay [3] was found to be 60%.
For `C[C@@H](NC(=O)c1ccc(C#Cc2cc(F)cc(F)c2)cn1)C(C)(C)O` the same measures were 37.9%, 3670 nM, 58.2 nM and 61.6%.
Regarding `C[C@@H](NC(=O)c1ccc(C#Cc2ccc(F)cn2)cn1)C(C)(C)O`, the Emax in assay [1] came out at 13.5%. In addition, the EC50 in assay [2] (read-out: EC50) is 1700 nM; in assay [4] it was 28.2 nM. Moreover, the Efficacy in assay [3] was 64.6%.
Regarding `C[C@@H](NC(=O)c1ccc(C#Cc2cccc(F)c2)cn1)C(C)(C)C`, the Emax in assay [1] is 31.2%. Moreover, the EC50 in assay [2] (read-out: EC50) was 2750 nM; in assay [4], 17.8 nM. Besides, in assay [3], the Efficacy is 66%.
In the case of `Cc1ccc(C#Cc2ccc(C(=O)N[C@H](C)C(C)(C)O)nc2)cc1`, the Efficacy in assay [3] stood at 63.1%. Moreover, the EC50 in assay [4] turned out to be 107 nM.
`C[C@@H](NC(=O)c1ccc(C#Cc2cccc(F)c2)nn1)C(C)(C)O`: the Emax in assay [1] amounted to 16.5%. The results for the EC50 in assay [2] (read-out: EC50) and in assay [4] were 2120 nM and 21.9 nM, respectively. Further, the Efficacy in assay [3] was determined as 70.2%.
Take `CCCNC(=O)c1ccc(C#Cc2cccc(F)c2)cn1`: the Emax in assay [1] was 8.3%. The EC50 came out at 3010 nM in assay [2] (read-out: EC50) and 34.4 nM in assay [4]. In addition, the Efficacy in assay [3] was found to be 65.9%.
As to `CC(C)(O)CCNC(=O)c1ccc(C#Cc2cccc(F)c2)cn1`, the fold change (FC) in assay [5] was found to be 5.3. For the same molecule, the Efficacy in assay [3] came out at 61.9%. Further, the EC50 in assay [4] was determined as 136 nM.
In the case of `Cc1nc(C#Cc2cccc(F)c2)ccc1C(=O)N[C@H](C)C(C)(C)O`, the Emax in assay [1] was 9.2%. Moreover, the EC50 in assay [2] (read-out: EC50) is 1090 nM; in assay [4], 17.1 nM. Moreover, the Efficacy in assay [3] came to 64.9%.
For `C[C@@H](NC(=O)c1ccc(C#CC2CC2)cn1)C(C)(C)O`, in assay [3], the Efficacy was determined as 63.4%. Further, the EC50 in assay [4] worked out at 1290 nM.
As for `Cc1nc(C#Cc2ccc(C(=O)N[C@H](C)C(C)(C)O)nc2)cs1`, the fold change (FC) in assay [5] turned out to be 1.6. Moreover, the Efficacy in assay [3] was determined as 66.6%. Also, the EC50 in assay [4] was 58.4 nM.
Take `C[C@@H](NC(=O)c1cnc(C#Cc2cccc(F)c2)cn1)C(C)(C)O`: the Emax in assay [1] came to 17.2%. For the same molecule, the EC50 came to 3040 nM in assay [2] (read-out: EC50) and 12.5 nM in assay [4]. Further, the Efficacy in assay [3] amounted to 64.4%.
Turning to `O=C(NCC1CCC1)c1ccc(C#Cc2cccc(F)c2)cn1`, the Emax in assay [1] amounted to 4.7%. Also, the figures for the EC50 in assay [2] (read-out: pEC50 (converted)) and in assay [4] were over 10000 nM and 84 nM, respectively. Moreover, the Efficacy in assay [3] stood at 68.1%.
Regarding `C[C@@H](NC(=O)c1ccc(C#Cc2ccc(F)cc2)cn1)C(C)(C)O`, in assay [1], the Emax turned out to be 38.4%. For the same molecule, the EC50 worked out at 1520 nM in assay [2] (read-out: EC50) and 12.3 nM in assay [4]. In assay [3], the Efficacy is 66.2%.
For `C[C@@H](NC(=O)c1nc(C#Cc2cccc(F)c2)cs1)C(C)(C)O`, in that order: 26.1%, 4780 nM, 33.5 nM and 62.1%.
For `C[C@@H](NC(=O)c1ccc(C#Cc2ccncc2)cn1)C(C)(C)O`, in that order: 22.4%, 4660 nM, 43 nM and 66.6%.
For `CC(C)(CO)NC(=O)c1ccc(C#Cc2cccc(F)c2)cn1` the same measures were 9.3%, 729 nM, 7.9 nM and 60.9%.
Regarding `CC(C)CNC(=O)c1ccc(C#Cc2cccc(F)c2)cn1`, the fold change (FC) in assay [5] stood at 1.9. Further, the Efficacy in assay [3] is 58.2%. The EC50 in assay [4] was 28.9 nM.
For `C[C@@H](NC(=O)c1ccc(C#Cc2cccc(F)c2)nc1)C(C)(C)O`, the Emax in assay [1] amounted to 26.6%. In addition, the EC50 in assay [2] (read-out: EC50) came to 6800 nM; in assay [4] it was 80 nM. Also, in assay [3], the Efficacy came out at 64.9%.
For `C[C@@H](NC(=O)c1ccc(C#Cc2cccc(F)c2)cn1)C(C)(C)F` the same measures were 42.8%, 2060 nM, 5.3 nM and 68.6%.
On to `CC1(NC(=O)c2ccc(C#Cc3ccncc3)cn2)COC1`, for which, in assay [3], the Efficacy came to 36%. Further, the EC50 in assay [4] turned out to be 691 nM.
For the molecule `CC(C)(O)CNC(=O)c1ccc(C#Cc2cccc(F)c2)cn1`, the Emax in assay [1] came out at 20%. Also, the EC50 in assay [2] (read-out: EC50) was 4020 nM; in assay [4], 34.6 nM. Besides, the Efficacy in assay [3] came out at 61.5%.
Turning to `C[C@@H](NC(=O)c1ncc(C#Cc2cccc(F)c2)cn1)C(C)(C)O`, in assay [1], the Emax was found to be 19.2%. Besides, the results for the EC50 in assay [2] (read-out: EC50) and in assay [4] were 4130 nM and 47.6 nM, respectively. Moreover, the Efficacy in assay [3] came to 64.1%.
For `Cc1ccccc1C#Cc1ccc(C(=O)N[C@H](C)C(C)(C)O)nc1` the same measures were 24.1%, 12400 nM, 217 nM and 59.9%.
Turning to `C[C@@H](NC(=O)c1ccc(C#Cc2cccnc2)cn1)C(C)(C)O`, in assay [1], the Emax amounted to 25.9%. The EC50 in assay [2] (read-out: EC50) amounted to 9300 nM; in assay [4] it was 344 nM. In addition, in assay [3], the Efficacy worked out at 71.5%.
For `C[C@@H](NC(=O)c1ccc(C#Cc2ccc(F)cc2F)cn1)C(C)(C)O`, in that order: 38.2%, 3690 nM, 26.6 nM and 61.2%.
For `CC(C)[C@@H](C)NC(=O)c1ccc(C#Cc2cccc(F)c2)cn1` the same measures were 22.5%, 1470 nM, 4.5 nM and 69.3%.
For `C[C@H](NC(=O)c1ccc(C#Cc2cccc(F)c2)cn1)C(C)(C)C` the same measures were 20%, 5400 nM, 51.9 nM and 70.8%.
Regarding `C[C@H](NC(=O)c1ccc(C#Cc2cccc(F)c2)cn1)C(F)(F)F`, the Emax in assay [1] was found to be 21.4%. Besides, the EC50 came out at 1390 nM in assay [2] (read-out: EC50) and 21.9 nM in assay [4]. Besides, the Efficacy in assay [3] came to 60.8%.
Turning to `CC(C)[C@H](C)NC(=O)c1ccc(C#Cc2cccc(F)c2)cn1`, in assay [1], the Emax is 13.1%. The EC50 in assay [2] (read-out: EC50) amounted to 2220 nM; in assay [4] it was 20.4 nM. Further, the Efficacy in assay [3] was 66.7%.
For `C[C@@H](NC(=O)c1ccc(C#Cc2ccccc2)cn1)C(C)(C)O` the same measures were 43.2%, 874 nM, 4.1 nM and 60.9%.
As to `Cc1cc(C(=O)N[C@H](C)C(C)(C)O)ncc1C#Cc1cccc(F)c1`, the Efficacy in assay [3] is 66.6%. In assay [4], the EC50 is 242 nM.
Consider `CC1(CCNC(=O)c2ccc(C#Cc3cccc(F)c3)cn2)COC1`, for which the Emax in assay [1] stood at 16.3%. In addition, the EC50 worked out at 2840 nM in assay [2] (read-out: EC50) and 47.3 nM in assay [4]. In addition, in assay [3], the Efficacy amounted to 65.7%.
For `Cc1cccc(C#Cc2ccc(C(=O)N[C@H](C)C(C)(C)O)nc2)c1`, in that order: 20.8%, 1360 nM, 6.5 nM and 68.6%.
As to `C[C@@H](NC(=O)c1ccc(C#Cc2ccccn2)cn1)C(C)(C)C`, the Emax in assay [1] stood at 24.2%. Moreover, the figures for the EC50 in assay [2] (read-out: EC50) and in assay [4] were 6110 nM and 63.3 nM, respectively. Besides, in assay [3], the Efficacy is 63%.
For `C[C@@H](NC(=O)c1ccc(C#CC2CCCC2)cn1)C(C)(C)O`, in that order: 14.8%, 9750 nM, 93.3 nM and 63.7%.
On to `C[C@@H](NC(=O)c1ccc(C#Cc2cccc(F)n2)cn1)C(C)(C)O`, for which the Emax in assay [1] was found to be 8.3%. The results for the EC50 in assay [2] (read-out: EC50) and in assay [4] were 1300 nM and 13.6 nM, respectively. For the same molecule, the Efficacy in assay [3] stood at 63%.
As to `C[C@@H](NC(=O)c1ccc(C#Cc2ncccc2F)cn1)C(C)(C)O`, the Emax in assay [1] is 29.2%. For the same molecule, the EC50 in assay [2] (read-out: EC50) came out at 3700 nM; in assay [4] it was 33.8 nM. The Efficacy in assay [3] came to 60.6%.
As for `O=C(NCC(F)(F)F)c1ccc(C#Cc2cccc(F)c2)cn1`, in assay [1], the Emax was 5.8%. Besides, the EC50 in assay [2] (read-out: EC50) amounted to 10700 nM; in assay [4], 224 nM. Besides, the Efficacy in assay [3] stood at 67%.
Take `CC(C)(C)NC(=O)c1ccc(C#Cc2cccc(F)c2)cn1`: in assay [4], the EC50 was found to be 2.6 nM.
Consider `C[C@@H](NC(=O)c1ccc(C#Cc2cccc(F)c2)cc1)C(C)(C)O`, for which the Emax in assay [1] turned out to be 43.6%. Also, the EC50 in assay [2] (read-out: EC50) worked out at 1040 nM; in assay [4], 7.5 nM. Also, in assay [3], the Efficacy came to 53.9%.
For `C[C@@H](NC(=O)c1ccc(C#Cc2cc(F)ccn2)cn1)C(C)(C)O` the same measures were 33%, 3980 nM, 36 nM and 66.2%.
